# Laboratory results published in ChEMBL document CHEMBL1142266, “Structure-based virtual screening for the discovery of natural inhibitors for human rhinovirus coat protein” (J Med Chem, 2008).
# Active and inactive are the calls of the source. The calls are words filed in the database; no cut-off is given here.
# Legend:
# [1] = Cytotoxicity against human HeLa cells after 72 hrs; format: cell-based
# [2] = Selectivity index, ratio of CC50 for HeLa cells to IC50 for HRV2 in HeLa cells; format: functional, Homo sapiens
# rhinovirus A2 [3] = experiment: Antiviral activity against HRV2 in HeLa cells; format: functional, organism-based; settings: Rhinovirus A
# Method in brief: (§1)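 Cytopathic-effect inhibition assays in HeLa cells infected with pleconaril-sensitive HRV-1A, -2, -14 or -16. Dose-dependent inhibition of virus-induced CPE was measured, and the 50% inhibitory concentration (IC50) was derived.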
# Human rhinovirus 1A = experiment: Antiviral activity against HRV1A in HeLa cells; format: functional, organism-based; method in brief: as §1
# rhinovirus B14 = experiment: Antiviral activity against HRV14 in HeLa cells; format: functional, organism-based; method in brief: as §1
# rhinovirus A16 [4] = experiment: Antiviral activity against HRV16 in HeLa cells; format: functional, organism-based; method in brief: as §1
# rhinovirus A2 [5] = experiment: Inactivation of HRV2 assessed as reduction in plaque at 2.5 ug/ml after 1 hr; format: functional, organism-based
# Method in brief: (§2)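 Direct-inactivation test using a modified plaque-reduction format. HRV-2 was incubated with or without compound at 37 °C for 1 h, and the suspensions were then diluted 100-fold. Residual virus titer was determined by plaque assay on HeLa cells, with pleconaril run as positive control.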
# rhinovirus A2 [6] = experiment: Inhibition of HRV2 absorption on HeLa cells assessed as reduction in plaques at 2.5 ug/ml after 2 hrs; format: functional; settings: Rhinovirus A
# rhinovirus A2 [7] = experiment: Inactivation of HRV2 assessed as reduction in plaque at 0.25 ug/ml after 1 hr; format: functional; parameters: scale not given: the % may be the effect or the level left; method in brief: as §2
# rhinovirus A2 [8] = experiment: Inhibition of HRV2 absorption on HeLa cells assessed as reduction in plaques at 0.25 ug/ml after 2 hrs; format: functional; settings: Rhinovirus A
# rhinovirus A2 [9] = experiment: Inhibition of HRV2 replication cycle progression; format: functional, organism-based; settings: Rhinovirus A
# rhinovirus A16 [10] = experiment: Inhibition of HRV16 replication cycle progression; format: functional, organism-based; settings: Rhinovirus A
# [11] = Selectivity for HRV2 over HRV16; format: functional
Compound,IC50 (rhinovirus A2 [3]) [µg/mL],EC50 (rhinovirus A2 [9]) [nM],EC50 (rhinovirus A16 [10]) [nM],IC50 (Human rhinovirus 1A) [µg/mL],IC50 (rhinovirus B14; Rhinovirus B) [µg/mL],IC50 (rhinovirus A16 [4]; Rhinovirus A) [µg/mL],CC50 at 72 h [1] [µg/mL],Ratio CC50/IC50 [2],Activity (Human rhinovirus 1A),Activity (rhinovirus B14),Activity (rhinovirus A16 [4]),Activity (rhinovirus A2 [5]),inhibition at 2.5 µg/mL (rhinovirus A2 [6]) [%],Activity (rhinovirus A2 [7]) [%],inhibition at 0.25 µg/mL (rhinovirus A2 [8]) [%],Selectivity ratio [11]
C=C1CC[C@@H](O)C(C)(C)C1CC/C(C)=C/COc1ccc2ccc(=O)oc2c1 (some centres not stated) [FARNESIFEROL B],1,–,–,–,–,–,8.2,8.2,inactive,inactive,inactive,–,–,–,–,–
C[C@H]1CC=C2[C@H](CC[C@H](O)C2(C)C)[C@@]1(C)COc1ccc2ccc(=O)oc2c1 [MICROLOBIDENE],> 10,–,–,–,–,–,10,<1,inactive,inactive,inactive,–,–,–,–,–
Cc1cc(CCCOc2c(C)cc(-c3noc(C(F)(F)F)n3)cc2C)on1 [PLECONARIL],0.01,40,570,0.02,0.02,0.02,12.6,1260,–,–,–,–,–,84.3,100,10

# The next lines start with results.
IC50 (rhinovirus A2 [3]) [µg/mL],EC50 (rhinovirus A2 [9]) [nM],EC50 (rhinovirus A16 [10]) [nM],IC50 (Human rhinovirus 1A) [µg/mL],IC50 (rhinovirus B14; Rhinovirus B) [µg/mL],IC50 (rhinovirus A16 [4]; Rhinovirus A) [µg/mL],Compound,CC50 at 72 h [1] [µg/mL],Ratio CC50/IC50 [2],Activity (Human rhinovirus 1A),Activity (rhinovirus B14),Activity (rhinovirus A16 [4]),Activity (rhinovirus A2 [5]),inhibition at 2.5 µg/mL (rhinovirus A2 [6]) [%],Activity (rhinovirus A2 [7]) [%],inhibition at 0.25 µg/mL (rhinovirus A2 [8]) [%],Selectivity ratio [11]
> 15.5,–,–,–,–,–,CC(=O)O[C@H]1CC[C@]2(C)[C@H](CC[C@@](C)(O)[C@@H]2COc2ccc3ccc(=O)oc3c2)C1(C)C [KELLARIN],15.5,<1,inactive,inactive,inactive,–,–,–,–,–
0.96,–,–,–,–,–,C/C(=C\COc1ccc2ccc(=O)oc2c1)CCC1C(C)(C)[C@H]2CC[C@]1(C)O2 (some centres not stated) [FARNESIFEROL],7.7,8.02,inactive,inactive,inactive,inactive,35.2,–,–,–
